Compound activity: PubChem, Johns Hopkins Ion Channel Center
KCNK9 block = KCNK9 potassium channel inhibitors, primary screen, HEK293 cells, thallium flux; Potassium channel subfamily K member 9 (Homo sapiens), Q9NPC2; FluxOR thallium flux fluorescence; active compounds read low; B-score at 10 µM; 310,000 tested, 1.2% active; AID 488922, 2010;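 active = ratio B-score over 3 SD below the library mean, with starting fluorescence within 5 SD of its mean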;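 also: negative B-score means less thallium flux so channel inhibition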
KCNK3 block = human KCNK3 channel inhibitors, primary screen, CHO cells, FluxOR thallium flux, B-score; Potassium channel subfamily K member 3 (Homo sapiens), O14649; FluxOR fluorescence; active compounds read low; B-score at 10 µM; 340,000 tested, 0.84% active;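 active = B-score under library mean minus 4 SD, starting fluorescence ratio at most library mean plus 5 SD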;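 also: more negative B-score means stronger inhibition of thallium flux through KCNK3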
KCNQ1 pot = potentiators or activators of KCNQ1 channel, primary screen, cell-based, thallium flux, high-throughput | 310,000 tested, 0.35% active | Potassium voltage-gated channel subfamily KQT member 1 (Homo sapiens), P51787 | B-score at 10 µM | CHO-K1 KCNQ1, thallium flux FluxOR fluorescence; active compounds read high;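 active = fluorescence ratio B-score, a plate-corrected score, at least three library SD, with initial intensity B-score within 5 SD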
Target sequence (P51787 whole entry, looked up): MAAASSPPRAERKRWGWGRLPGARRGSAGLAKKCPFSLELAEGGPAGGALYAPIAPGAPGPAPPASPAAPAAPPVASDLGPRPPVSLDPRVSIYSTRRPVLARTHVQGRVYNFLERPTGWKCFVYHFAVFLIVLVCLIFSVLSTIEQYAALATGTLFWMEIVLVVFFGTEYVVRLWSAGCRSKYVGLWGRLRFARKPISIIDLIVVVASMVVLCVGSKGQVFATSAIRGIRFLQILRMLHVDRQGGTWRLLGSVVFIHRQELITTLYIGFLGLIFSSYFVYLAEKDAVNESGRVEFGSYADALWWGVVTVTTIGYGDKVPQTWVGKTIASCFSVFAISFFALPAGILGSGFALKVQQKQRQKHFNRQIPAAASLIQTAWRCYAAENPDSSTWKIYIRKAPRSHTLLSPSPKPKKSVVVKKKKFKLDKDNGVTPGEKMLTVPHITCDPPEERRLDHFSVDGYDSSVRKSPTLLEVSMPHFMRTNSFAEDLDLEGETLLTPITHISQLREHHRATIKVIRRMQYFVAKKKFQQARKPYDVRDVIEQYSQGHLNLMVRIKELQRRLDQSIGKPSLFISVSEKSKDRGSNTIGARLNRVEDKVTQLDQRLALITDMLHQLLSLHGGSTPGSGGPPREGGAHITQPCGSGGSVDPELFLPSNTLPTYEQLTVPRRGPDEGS
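assay system = CHO-K1 cells stably expressing KCNQ1 | medium = assay buffer, equal DMSO in all wells | timing = 37 °C overnight plating, 90-min dark dye load, 20-min compound pretreatment | measured by = kinetic FluxOR thallium fluorescence, 10-s 1-Hz baseline, 110-s post-stimulus read | measure = fluorescence change relative to baseline, converted to B score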
hERG rescue = hERG rescue from dofetilide block, primary screen, cell-based, CHO-hERG, FluxOR thallium flux, dofetilide IC70; Voltage-gated inwardly rectifying potassium channel KCNH2 (Homo sapiens), Q12809; AID 1511, 2009; activation (rescue from dofetilide block), less the hit threshold, % at 10 µM; 310,000 tested, 0.51% active; dofetilide IC70 present;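 active = activation above the mean of controls blocked by dofetilide plus 5 SD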;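 also: thallium influx through hERG after potassium depolarization seen as dye fluorescence rise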
KCNQ1 inh = inhibitors of human KCNQ1 channel, primary screen, cell-based, thallium flux, high-throughput. AID 2642, 2010. B-score at 10 µM. 310,000 tested, 1.3% active. Potassium voltage-gated channel subfamily KQT member 1 (Homo sapiens), P51787. CHO-K1 KCNQ1, FluxOR thallium flux fluorescence; active compounds read high;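 active = compounds whose thallium flux B-score, printed positive for inhibition, exceeds three library SD while starting fluorescence stays within three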;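 also: channel opened by potassium depolarization with thallium stimulus after 20 min compound exposure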
* marks the source's active call; other numbers are inactive results; i = inactive; / = not tested or not shown. A selection: hits, their analogues and other compounds. The true share with any hit is near 3.1%.

SMILES	KCNK9 block	KCNK3 block	KCNQ1 pot	hERG rescue	KCNQ1 inh
COc1ccc(C(CNC(=O)c2cc(C)on2)N(C)C)cc1 (configuration not stated)	i	i	i	-3.4	i
COc1cccc(-c2nn(-c3ccccc3)cc2C(=O)O)c1	i	i	i	-6.4	i
O=C(Nc1ccc(Br)c2ccccc12)c1ccc2ccccc2c1O	i	i	i	-27.6	7*
CCOC(=O)N1CCN(CC(=O)Nc2nc3ccc(OC)cc3s2)CC1	i	i	i	-2.6	i
O=C(CSc1nc(C(F)(F)F)cc(=O)[nH]1)N1CCC(Cc2ccccc2)CC1	i	i	i	-18.6	6*
O=C(CCc1ccncc1)NC1CCCc2c1cnn2-c1cc(F)cc(F)c1 (configuration not stated)	i	i	i	-7.7	i
N#Cc1ccc(NC(=O)Cn2cnc([N+](=O)[O-])c2)cc1	i	i	i	-9.8	i
CN(CC(=O)Nc1ccc(OC(F)(F)F)cc1)C1CCCCC1	i	i	i	-6.1	i
COc1ccc(CNCCC(c2ccc(F)cc2)c2ccc(OC)cc2)cc1 (configuration not stated)	i	i	i	-22.1	7*
Cc1nc2ccc([N+](=O)[O-])cc2[nH]1	i	i	i	-12.5	i
O=C(CSc1nc2ccc([N+](=O)[O-])cc2[nH]1)NC1CCCCCC1	i	i	i	-12.2	14*
COc1cc(/C=C2\SC(=S)N(NC(=O)c3ccccc3O)C2=O)ccc1O	i	i	i	3.6	6*
Cc1cccc(N2CCN(C(=O)CNC(=O)Cc3ccccc3)CC2)c1C	/	i	/	/	/
O=C(O)CSc1nc2ccccc2c(=O)[nH]1	i	i	i	-8.2	i
CCCCCN(C(=O)COC(=O)c1ccc(C)cc1)c1c(N)n(CCCC)c(=O)[nH]c1=O	/	i	/	/	/
Oc1ccc(C[C@H]2CNCCN2CCC23CC4CC(CC(C4)C2)C3)cc1	i	i	i	-3.4	6*
O=C1/C(=C\c2ccccc2)SC(=S)N1CCC(=O)N1CCCCC1CCO (configuration not stated)	i	i	i	-9.6	i
C=CCCC(=O)Nc1nc(C)c(-c2csc(Nc3cccc(OC)c3)n2)s1	i	i	i	-2.9	i
CCC(=O)NC1=C(Cl)C(=O)C(NC(=O)CC)=C(Cl)C1=O	/	-11.3*	/	/	/
COCc1ccc(-c2c(-c3cc(OC)cc(OC)c3)oc(=O)c3cc(OC)c(OC)cc23)cc1	/	i	/	/	/
C=CCN1C(=O)/C(=C/C=C2/N(CC)c3ccc(S(=O)(=O)N(C)C)cc3N2CC)SC1=S	i	i	i	-16.7	9*
COc1ccccc1/C=C/C(=O)N1CCN(S(=O)(=O)c2cc(C)ccc2C)CC1	/	-8.78*	/	/	/
Cc1cc(NC(=O)c2sccc2C)n(-c2nc3ccccc3[nH]2)n1	-7.03*	i	i	-6.1	i
CC(C(=O)N1CCc2ccccc21)N1CCN(S(=O)(=O)c2ccc(C(F)(F)F)cc2)CC1 (configuration not stated)	/	i	/	/	/
Nc1cccc(N=[N+]([O-])c2cccc(N)c2)c1	/	i	/	/	/
SMILES	KCNK9 block	KCNK3 block	KCNQ1 pot	hERG rescue	KCNQ1 inh
CCOc1ccc(/C=C/C(O)=C2/C(=O)NC3(C)CC2c2ccccc2O3)cc1OC (configuration not stated)	i	i	i	-2.4	i
CCS(=O)(=O)N1CCN(S(=O)(=O)c2ccc(Cl)s2)CC1	i	i	i	-10.7	i
Cc1ccc(S(=O)(=O)N(CC(=O)Nc2cccc(N(C)S(C)(=O)=O)c2)c2ccc(Cl)c(Cl)c2)cc1	i	i	i	-3.6	10*
O=C(NC12CC3CC(CC(C3)C1)C2)N(Cc1ccccc1)Cc1ccncc1	i	i	i	-9.8	6*
Cc1nn(CC(=O)Nc2sc3c(c2C#N)CCC(C(C)(C)C)C3)c(C)c1[N+](=O)[O-] (configuration not stated)	i	i	i	-11.7	8*
O=C(OCCc1cc2ccccc2c(=O)o1)c1cccc(Br)c1	/	-8.85*	/	/	/
CCCN1C2CCCC1CC(NC(=O)c1ccccc1Br)C2 (configuration not stated)	i	i	i	-3.4	i
c1ccc(CCNCCCOc2cccc3ccccc23)cc1	i	i	i	-17.1	i
O=C(Nc1nc(=O)c2ccccc2s1)c1ccccc1	i	i	11*	2.9	i
CCc1ccc(NC(=O)C2CCN(S(=O)(=O)c3ccc4c(c3)NC(=O)C(C)S4)CC2)cc1 (configuration not stated)	i	i	i	-10.9	i
CC12CCC3c4ccc(O)cc4CCC3C1CCC2=O (configuration not stated)	/	i	/	/	/
CCN(CC)Cc1c(C(=O)N/N=C/c2cccc(OCc3cccc(Cl)c3)c2)nnn1-c1nonc1N	i	i	i	-8.3	i
Cc1nnc(SCC(=O)Nc2ccccc2NC(=O)CSc2nnc(C)s2)s1	i	i	i	-12.6	i
C/C(=C\C(=O)c1ccc(Br)cc1)NNC(=O)c1ccccc1	i	i	i	-7.7	i
Cc1cc(NS(=O)(=O)c2ccc(NC(=O)c3cnc(Cl)c(Cl)c3)cc2)nc(C)n1	/	i	/	/	/
O=C(NC(=S)Nc1ccccc1N1CCOCC1)c1ccccc1F	i	i	i	-12.9	i
O=[N+]([O-])c1ccc(N/N=C/c2sc(N3CCOCC3)nc2-c2ccccc2)c(S(=O)(=O)Nc2ccc(Cl)cc2)c1	i	i	i	-17.8	11*
CS(=O)(=O)c1nc(-c2ccco2)cc(C(F)(F)F)n1	i	/	i	-24.9	7*
Cc1ccc(S(=O)(=O)Oc2ccccc2/C=C2\SC(=O)NC2=O)cc1	i	i	i	-16.2	8*
Cc1cc(C)cc(NS(=O)(=O)c2c(C)[nH]c(=O)[nH]c2=O)c1	i	i	i	-3.0	i
CN(C(=O)c1ccc(NC(=O)Cc2cccc(NC(=O)C3CCN(C(=O)C4CCCCC4)CC3)c2)cc1)C1CCCC1	/	i	/	/	/
CCC1C(c2ccccc2)N(C)C(c2ccccc2)CC1(O)c1ccccc1 (configuration not stated)	i	i	i	-22.9	12*
